Active and inactive are the calls of the source. No cut-off for these calls is given here.
Columns and labels:
[1] = tested on: Staphylococcus aureus; experiment: Binding affinity to Staphylococcus aureus NCTC 6571 nitroreductase assessed as fluorescent colonies after 24 hrs by fluorescence staining
In short: (§1)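 Columbia agar plates contained substrate at a final 100 mg/L, added from a 1-methyl-2-pyrrolidone solution to molten agar at 50 °C. Inoculum was a 10⁸ CFU/mL suspension in 0.85% saline, spread for single colonies, then incubated at 37 °C in air for 24 h. Colony fluorescence under UV light (365 nm) was graded as strong, moderate, weak or none, with colour noted.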

[2] = tested on: Escherichia coli; experiment: Binding affinity to Escherichia coli NCTC 10418 nitroreductase assessed as fluorescent colonies after 24 hrs by fluorescence staining; in short: as §1
[3] = tested on: Enterococcus faecium; experiment: Binding affinity to Enterococcus faecium NCTC 7171 nitroreductase assessed as fluorescent colonies after 24 hrs by fluorescence staining
[4] = tested on: Pseudomonas aeruginosa; experiment: Binding affinity to Pseudomonas aeruginosa NCTC 10662 nitroreductase assessed as fluorescent colonies after 24 hrs by fluorescence staining; in short: as §1
[5] = tested on: Streptococcus pyogenes; experiment: Binding affinity to Streptococcus pyogenes NCTC 8306 nitroreductase assessed as fluorescent colonies after 24 hrs by fluorescence staining; in short: as §1
[6] = tested on: Staphylococcus aureus; experiment: Binding affinity to Staphylococcus aureus (MRSA) NCTC 11939 nitroreductase assessed as fluorescent colonies after 24 hrs by fluorescence staining; in short: as §1
[7] = tested on: Providencia rettgeri; experiment: Binding affinity to Providencia rettgeri NCTC 7475 nitroreductase assessed as fluorescent colonies after 24 hrs by fluorescence staining; in short: as §1
[8] = tested on: Enterobacter cloacae; experiment: Binding affinity to Enterobacter cloacae NCTC 11936 nitroreductase assessed as fluorescent colonies after 24 hrs by fluorescence staining; in short: as §1
[9] = tested on: Enterococcus faecalis; experiment: Binding affinity to Enterococcus faecalis NCTC 775 nitroreductase assessed as fluorescent colonies after 24 hrs by fluorescence staining; in short: as §1
[10] = tested on: Staphylococcus epidermidis; experiment: Binding affinity to Staphylococcus epidermidis NCTC 11047 nitroreductase assessed as fluorescent colonies after 24 hrs by fluorescence staining; in short: as §1
[11] = tested on: Serratia marcescens; experiment: Binding affinity to Serratia marcescens NCTC 10211 nitroreductase assessed as fluorescent colonies after 24 hrs by fluorescence staining; in short: as §1
[12] = tested on: Morganella morganii; experiment: Binding affinity to Morganella morganii WS 462403 nitroreductase assessed as fluorescent colonies after 24 hrs by fluorescence staining; in short: as §1
[13] = tested on: Listeria monocytogenes; experiment: Binding affinity to Listeria monocytogenes NCTC 11994 nitroreductase assessed as fluorescent colonies after 24 hrs by fluorescence staining; in short: as §1
[14] = tested on: Pseudomonas aeruginosa; experiment: Binding affinity to Pseudomonas aeruginosa NCTC 10662 aminopeptidase assessed as fluorescent colonies after 24 hrs by fluorescence staining
In short: (§2)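 Substrate in 1-methyl-2-pyrrolidone was mixed into molten Columbia agar at 50 °C (final 100 mg/L). NCTC strains were subcultured on Columbia agar and suspended in 0.85% saline to 10⁸ CFU/mL by densitometer. Plates were spread for single colonies and incubated at 37 °C in air for 24 h. Colonies were viewed under UV light (365 nm) and fluorescence intensity and colour scored visually; growth was also scored.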

[15] = tested on: Morganella morganii; experiment: Binding affinity to Morganella morganii WS 462403 aminopeptidase assessed as fluorescent colonies after 24 hrs by fluorescence staining; in short: as §2
[16] = tested on: Escherichia coli; experiment: Binding affinity to Escherichia coli NCTC 10418 aminopeptidase assessed as fluorescent colonies after 24 hrs by fluorescence staining; in short: as §2
[17] = tested on: Enterobacter cloacae; experiment: Binding affinity to Enterobacter cloacae NCTC 11936 aminopeptidase assessed as fluorescent colonies after 24 hrs by fluorescence staining; in short: as §2
[18] = tested on: Providencia rettgeri; experiment: Binding affinity to Providencia rettgeri NCTC 7475 aminopeptidase assessed as fluorescent colonies after 24 hrs by fluorescence staining; in short: as §2
[19] = tested on: Serratia marcescens; experiment: Binding affinity to Serratia marcescens NCTC 10211 aminopeptidase assessed as fluorescent colonies after 24 hrs by fluorescence staining; in short: as §2

SMILES | Activity [1] | Activity [2] | Activity [3] | Activity [4] | Activity [5] | Activity [6] | Activity [7] | Activity [8] | Activity [9] | Activity [10] | Activity [11] | Activity [12] | Activity [13] | Activity [14] | Activity [15] | Activity [16] | Activity [17] | Activity [18] | Activity [19]
O=[N+]([O-])c1ccc(F)cc1-c1nc2ccccc2o1 | Active | Active | inactive | inactive | inactive | Active | Active | Active | inactive | inactive | Active | Active | inactive | – | – | – | – | – | –
NCCC(=O)Nc1ccccc1-c1nc2ccccc2s1 | – | – | – | – | – | – | – | – | – | – | – | – | – | Active | Active | Active | inactive | inactive | Active
NCCC(=O)Nc1ccccc1-c1nc2ccccc2o1 | – | – | – | – | – | – | – | – | – | – | – | – | – | Active | Active | Active | Active | Active | Active
Cn1c(-c2cc(Cl)ccc2[N+](=O)[O-])nc2ccccc21 | Active | Active | inactive | Active | inactive | Active | Active | Active | inactive | inactive | Active | Active | inactive | – | – | – | – | – | –
O=[N+]([O-])c1ccc(Cl)cc1-c1nc2ccccc2o1 | Active | Active | inactive | Active | inactive | Active | Active | Active | inactive | inactive | Active | Active | inactive | – | – | – | – | – | –
O=[N+]([O-])c1ccc(F)cc1-c1nc2ccccc2s1 | Active | Active | inactive | inactive | inactive | Active | Active | Active | inactive | inactive | Active | Active | inactive | – | – | – | – | – | –
COc1cc(-c2nc3ccccc3o2)c([N+](=O)[O-])cc1OC | Active | Active | inactive | inactive | inactive | Active | Active | Active | inactive | inactive | Active | Active | inactive | – | – | – | – | – | –
C[C@H](N)C(=O)Nc1ccccc1-c1nc2ccccc2o1 | – | – | – | – | – | – | – | – | – | – | – | – | – | Active | Active | Active | Active | Active | Active
O=[N+]([O-])c1ccc(Cl)cc1-c1nc2ccccc2s1 | Active | Active | inactive | Active | inactive | Active | Active | Active | inactive | inactive | Active | Active | inactive | – | – | – | – | – | –
COc1cc(-c2nc3ccccc3s2)c([N+](=O)[O-])cc1OC | Active | Active | inactive | Active | inactive | Active | Active | Active | inactive | Active | Active | Active | inactive | – | – | – | – | – | –
Cn1c(-c2ccccc2[N+](=O)[O-])nc2ccccc21 | inactive | inactive | inactive | inactive | inactive | inactive | inactive | inactive | inactive | inactive | inactive | Active | inactive | – | – | – | – | – | –
C[C@H](N)C(=O)Nc1ccccc1-c1nc2ccccc2s1 | – | – | – | – | – | – | – | – | – | – | – | – | – | Active | Active | Active | Active | Active | Active
O=[N+]([O-])c1ccccc1-c1nc2ccccc2o1 | Active | Active | inactive | Active | inactive | Active | Active | Active | inactive | Active | Active | Active | inactive | – | – | – | – | – | –
O=[N+]([O-])c1ccccc1-c1nc2ccccc2s1 | Active | Active | inactive | inactive | inactive | Active | Active | Active | inactive | Active | Active | Active | inactive | – | – | – | – | – | –

From ChEMBL document CHEMBL1773015, “2-Arylbenzothiazole, benzoxazole and benzimidazole derivatives as fluorogenic substrates for the detection of nitroreductase and aminopeptidase activity in clinically important bacteria” (Bioorg Med Chem, 2011)
